Data set [1] in a line: Physicochemical properties of fenebrutinib.
A short description of data set [2]: Free fraction in plasma and blood/plasma partition ratio. Format: in vitro ADME.
A short description of data set [3]: MDCK cell monolayer apparent permeability. Format: in vitro ADME, Canine. As to conditions: dog, MDCK. In outline: (§1)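 Apparent permeability of test compound measured across MDCK monolayers alone and at various H‐β‐CD concentrations. These included a 46:1 H‐β‐CD:compound molar ratio, matching ~8 g H‐β‐CD per oral-solution dose with a 100 mg tablet. Change expressed relative to no H‐β‐CD. MDCK Papp was also scaled (scalar 3.9) to human jejunal Peff.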

Data set [4] concerns Madin‐Darby Canine Kidney (MDCK) cell monolayer. Description: MDCK cell monolayer apparent permeability. The conditions noted are these: molar ratio H‐β‐CD to fenebrutinib 46:1. Format: in vitro ADME. In outline: as §1
For data set [5], the target named is T1, human BCRP (Homo sapiens, UniProt Q9UNQ0).
T1 sequence (Q9UNQ0 1-655): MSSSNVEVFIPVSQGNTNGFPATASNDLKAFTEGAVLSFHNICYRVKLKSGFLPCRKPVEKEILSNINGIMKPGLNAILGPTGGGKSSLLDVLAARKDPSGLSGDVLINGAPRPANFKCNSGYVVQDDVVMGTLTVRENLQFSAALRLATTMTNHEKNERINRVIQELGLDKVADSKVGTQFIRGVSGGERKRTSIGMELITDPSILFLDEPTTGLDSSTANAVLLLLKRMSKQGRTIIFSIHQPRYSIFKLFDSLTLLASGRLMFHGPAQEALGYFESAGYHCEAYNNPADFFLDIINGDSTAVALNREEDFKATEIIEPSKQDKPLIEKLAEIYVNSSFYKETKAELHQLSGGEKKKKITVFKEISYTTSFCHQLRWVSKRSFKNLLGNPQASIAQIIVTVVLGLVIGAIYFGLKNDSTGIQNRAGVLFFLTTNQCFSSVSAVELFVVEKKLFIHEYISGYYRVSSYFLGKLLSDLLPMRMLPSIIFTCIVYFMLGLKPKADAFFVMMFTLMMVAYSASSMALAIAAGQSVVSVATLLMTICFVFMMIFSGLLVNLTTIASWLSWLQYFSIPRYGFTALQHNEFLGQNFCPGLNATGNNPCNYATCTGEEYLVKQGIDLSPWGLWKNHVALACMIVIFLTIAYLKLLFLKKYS
Description: Inhibition of BCRP-mediated efflux in MDCKII cells. Format: cell-based. The method in brief: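 Unbound inhibition constants (OATP1B1/1B3 uptake; BCRP efflux) derived as in vitro IC50/2, then corrected by plasma unbound fraction. This was done because the unbound fraction in the transporter incubation was not measured. Values served as gut and liver transporter inputs to the PBPK model.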

Data set [6] is described as follows: Fenebrutinib PBPK model parameters. Details: species or system human.
Data set [7] is described as follows: Phase I PK of fenebrutinib. Format: in vivo, human. The method in brief:
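Oral dosing in phase I studies as solution, capsule (single and multiple-day) and 200 mg tablet. Plasma concentration–time data were used to estimate total clearance and apparent steady-state volume of distribution (Vss/F).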

The nature of data set [8]: Human mass balance study. Format: in vivo.
In data set [9] the test system is CYP3A. Description: Clinical DDI study Part 4: effect of itraconazole on fenebrutinib PK. Format: in vivo, human. The conditions noted are these: 200 mg itraconazole solution once daily × 8 days; fenebrutinib 100 mg.
Data set [10] is classed as in vivo, dogs. The conditions noted are these: dog, oral tablets, co‐administration with H‐β‐CD.
The nature of data set [11]: Fenebrutinib–H‐β‐CD complexation in vitro. As to conditions: estimated from in vitro experiment. Format: physicochemical.
Data set [12] addresses T1, human BCRP. As to conditions: read-out: IC50 BCRP‐mediated efflux; cited from earlier work.
Data set [13] has as its system CYP3A. The conditions noted are these: time‐dependent inhibition, cited from earlier work.
In data set [14] the test system is OATP1B. As to conditions: rosuvastatin + fenebrutinib vs rosuvastatin alone; cited from earlier work.
Data set [15] has as its system OATP1B1/3 and BCRP. As to conditions: fenebrutinib 200 mg twice daily for 10 days; cited from earlier work.

Each structure is given as a SMILES string. Where “and” joins values, the source holds several entries; their conditions need not be identical. Equal values may be shown once.

This is an account of results in paper PMC7306618 (CPT: Pharmacometrics & Systems Pharmacology, 2020).

In general, logP refers to a log measure of how a compound divides between an organic and an aqueous phase. Low readings indicate a more hydrophilic compound, high ones a more lipophilic compound. A word on the Papp: it is a coefficient for how fast a substance crosses the barrier. As a reminder, the clearance is the rate of elimination divided by the concentration. For orientation: Vd/F means the apparent distribution volume after extravascular dosing. What is called IC50 is the point on the concentration scale where inhibition reaches its midpoint. Turning to `C[C@H]1CN(C2COC2)CCN1c1ccc(Nc2cc(-c3ccnc(N4CCn5c(cc6c5CC(C)(C)C6)C4=O)c3CO)cn(C)c2=O)nc1` [fenebrutinib], in data set [1] (diprotic base), the “pK a1” value is given as 5. In addition, the “pK a2” value in data set [1] (diprotic base) stood at 3.7. The same molecule came in with a logP in data set [1] (octanol/water) of 3.3. Further, the pH solubility profile in data set [1] (pH 2.3) turned out to be 35.9; in data set [1] (pH 2.6), 5.67; in data set [1] (pH 3.0), 1.44; in [1] (pH 3.8), 0.032; in data set [1] (pH 5.0), 0.001; in [1] (pH 6.1), 0.001. The B/P in data set [2] was 0.61. Also, the Papp in [3] worked out at 15.1 ×10⁻⁶ cm/s. The “Decrease in Papp relative to that without H‐β‐CD” value in data set [4] was ~ 15 fold. Further, the Ki in data set [5] is 926 nM; in data set [13] (read-out: CYP3A TDI K I (apparent)), 7.9 µM. The “Hepatic clearance as share of total CL” value in data set [6] (assigned in model) was ~ 95%. Also, the clearance in [6] (human) is 18.3 mL/min. For the same molecule, the CL/F in data set [7] (estimated from phase I PK data) is given as ~ 80 L/hour. Moreover, the Vd/F in data set [7] (human, plasma, oral) is around 13.4 L/kg. In data set [8], the “Share of elimination through metabolic pathway (f m)” value is listed as above 90%. Besides, the “Observed change in Tmax with itraconazole” value in [9] is on record as “delay”. Moreover, the “Observed decrease in Cmax with itraconazole” value in data set [9] was ~ 11% and 11%. The “Observed increase in AUC0‐t with itraconazole” value in data set [9] was 2.28 fold and ~ 2.3 fold. Besides, the “Apparent rate and extent of absorption in the presence of H‐β‐CD” value in [10] was “substantially decreased”. For the same molecule, in data set [11], the “Kcomplex with H‐β‐CD” value is 27000 M⁻¹. In addition, the IC50 in [12] is 9.4 µM. For the same molecule, the “CYP3A TDI K inact” value in data set [13] was 0.684 h⁻¹. Besides, in [13], the CYP3A k inact was 0.0114 min⁻¹. Also, the “Effect of multiple doses on plasma concentration‐time profiles of CP‐I and CP‐III” value in [14] was “comparable”.
`CC(C)c1nc(N(C)S(C)(=O)=O)nc(-c2ccc(F)cc2)c1/C=C/[C@@H](O)C[C@@H](O)CC(=O)O` [rosuvastatin]: in data set [15], the “Observed increase in AUC0–t with fenebrutinib” value is around 2.6 fold and the “Observed increase in Cmax with fenebrutinib” value was ~ 5 fold.
